# Hit rate of the full screen: of about 360,000 compounds, about 3,600 (1%) were called active. The sample holds actives, similar compounds and a random draw of the others, so the mix is not that of the screen.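 Rule for the calls: active = activation above the mean activation of all test compounds in the run plus 3 SD (cut at about 38% in these data); inactive = the rest.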
# Biological target: Trace amine-associated receptor 1 (Homo sapiens) (UniProt Q96RJ0)
# Experiment: activators of TAAR1 calcium mobilization – Fluo-8 calcium fluorescence, CHO RD-HGA16 cells, primary screen (AID 624467)
# Conditions: CHO RD-HGA16 TAAR1, Fluo-8 calcium fluorescence; at 3 µM; hits give high values; vehicle wells 0%, saturating PEA agonist 100%
# Method in brief: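 System: CHO-derived RD-HGA16 cells with stable Gα16 and human TAAR1. Times: 17-24 h plating, Fluo-8 75 min 37 °C, 30 min RT. Measured by: calcium-sensitive Fluo-8 signal, excitation 470-495, emission 515-575 nm. Read-out basis: % activation relative to PEA EC100 response. Control set: DMSO and PEA EC100. Repeats: no replicates (n 1).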
# Sequence of Trace amine-associated receptor 1 (Homo sapiens) (Q96RJ0 whole entry, looked up): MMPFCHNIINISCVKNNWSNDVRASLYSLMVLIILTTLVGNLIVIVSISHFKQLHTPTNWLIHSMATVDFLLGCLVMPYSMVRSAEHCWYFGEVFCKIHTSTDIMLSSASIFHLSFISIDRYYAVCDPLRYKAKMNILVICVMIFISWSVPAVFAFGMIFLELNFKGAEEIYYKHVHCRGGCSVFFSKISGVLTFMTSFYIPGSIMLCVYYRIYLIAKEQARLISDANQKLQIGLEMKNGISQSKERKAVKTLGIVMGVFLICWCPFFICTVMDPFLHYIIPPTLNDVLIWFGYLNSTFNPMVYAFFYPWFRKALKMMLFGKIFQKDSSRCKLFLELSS
row,Structure (SMILES),activation
1,NC(=O)c1ncn([C@@H]2O[C@H](C(=O)O)[C@@H](O)[C@H]2O)n1,1.97% (inactive)
2,CCCc1ccc(OCC(=O)NNC(=S)NC(=O)c2ccco2)cc1,83.4% (active)
3,Cc1ccc(NC(=S)Nc2ncccc2C)c(C)c1,-3.17% (inactive)
4,CC(=NNC(N)=O)c1ccc(Cl)c(-n2cccc2)c1,0.51% (inactive)
5,Cc1nnc(NC(=O)Nc2ccc(Cl)c(Cl)c2)s1,42% (active)
6,COc1ccc(-c2cc(C(F)(F)F)nc(SCCC(=O)NCc3ccco3)n2)cc1,0.17% (inactive)
7,O=C(O)/C=C/c1ccc(S(=O)(=O)N2CCCCCC2)cc1,4.85% (inactive)
8,CC(=O)C1=C(C)N(Cc2ccccc2)C(=S)NC1c1cccc(Br)c1 (stereo unspecified),-0.24% (inactive)
9,O=C(CCNC(=O)Cn1ccc2ccccc2c1=O)NCCC1=CCCCC1,1.79% (inactive)
10,Cc1ccc(NC(=O)Nc2cc(-c3ccccc3)nn2C)cc1Cl,11.2% (inactive)
11,CCOc1cc(C(=O)N2CCc3cc(OC)c(OC)cc3C2)ccc1OC(F)F,3.06% (inactive)
12,O=C1Nc2ccccc2C1=NN=Cc1ccco1,0.51% (inactive)
13,COc1ccc(Cl)cc1C(=O)NNC(=S)NC(=O)/C=C/c1ccco1,55.3% (active)
14,S=C(Nc1cccc(Br)c1)N1CCn2cccc2C1c1cccnc1 (stereo unspecified),11.1% (inactive)
15,CC(NC(=O)c1cc(-c2ccccc2)on1)c1ccccc1 (stereo unspecified),52% (active)
16,CCOC(=O)C1=C(O)/C(=C/c2cc(C)n(-c3ccccc3)c2C)N=C1C,8.89% (inactive)
17,C[C@H](CO)N1C[C@H](C)[C@@H](CN(C)C(=O)Nc2ccccc2F)OCc2cn(nn2)CCCC1=O,0.9% (inactive)
18,COc1cccc(CC(=O)N2CCN(C(=O)C(=O)c3cccc(C(F)(F)F)c3)CC2)c1,-0.34% (inactive)
19,C[C@@H](CN1C2=NC[C@@H](Cc3ccccc3)N2C[C@H]1Cc1ccc(O)cc1)NC(=O)CCC1CCCCC1,-0.01% (inactive)
20,CCCOCC(O)CC(CC)C(=O)NNC(=S)Nc1ccccc1 (stereo unspecified),6.99% (inactive)
21,O=C(Nc1ccc(F)cc1)Nc1nnc([C@H]2C[C@H](O)[C@@H](CO)O2)s1,45% (active)
22,CN(C)CCCNC(=S)N1CCN(c2nc(-c3ccccc3)cs2)CC1,3.41% (inactive)
23,Cc1ccc(C(=O)NC(C)c2ccccc2)cc1Br (stereo unspecified),-1.3% (inactive)
24,Cc1ccccc1NC(=S)NC(=O)Cc1ccc(Cl)cc1,82.3% (active)
25,CCOc1ccc(Cn2c(SCCCCC#N)nc3c2c(=O)n(C)c(=O)n3C)cc1OCC,17.1% (inactive)
26,CN(C)S(=O)(=O)c1cc(C(=O)Nc2ccn(C)n2)c(Cl)cc1Cl,2.93% (inactive)
